ChEMBL document CHEMBL4368887, “Synthesis and X-ray study of dispiro 8-nitroquinolone analogues and their cytotoxic properties against human cervical cancer HeLa cells” (Medchemcomm, 2019)
Calls of active or inactive are those of the source. The calls are words filed in the database; no cut-off is given here.

How the values were obtained:
HeLa [1] = experiment: Cytotoxicity against human HeLa cells after 72 hrs by MTT assay; type: functional, cell-based
In short: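 HeLa cells in DMEM with 4 mM L-glutamine, penicillin, streptomycin and 10% FBS. Seeded at 4000 cells/well, settled 24 h, then given serially diluted compound for 72 h at 37°C in 5% CO2. MTT in IMDM for 4 h, acidified ethanol lysis 15 min, A570 with 690 nm background. IC50 is 50% absorbance of untreated wells; three experiments in triplicate.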

HeLa [2] = experiment: Induction of apoptosis in human HeLa cells assessed as chromatin condensation at IC50 by DAPI staining-based fluorescence microscopic analysis; type: functional, cell-based
In short: (§1)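 Cells at 1×10^5 per coverslip exposed at IC50 concentration. Fixed in methanol:acetic acid 3:1 v/v, stained with DAPI 5 µg/mL for 20 min. Nuclear morphology viewed by fluorescence microscopy with a […].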

HeLa [3] = experiment: Induction of apoptosis in human HeLa cells assessed as nuclear shrinkage at IC50 by DAPI staining-based fluorescence microscopic analysis; type: functional, cell-based; in short: as §1
HeLa [4] = experiment: Induction of apoptosis in human HeLa cells assessed as viable cells level at IC50 after 48 hrs by Annexin V-FITC/propidium iodide staining based flow cytometric analysis (reference value: 77.09%); type: functional
HeLa [5] = experiment: Induction of morphological changes in human HeLa cells assessed as detached cells at IC50 after 24 hrs by phase contrast microscopic analysis; type: functional, cell-based
In short: (§2)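 HeLa cells in DMEM with 10% FBS at 37°C, 5% CO2. […] Morphology compared with untreated cells under phase contrast microscope.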

[6] = Induction of hemolysis in human erythrocytes at IC50 by standard optical density assay relative to control; type: cell-based, Erythrocyte; details: read-out: Activity
In short: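 Donor blood diluted in saline; RBCs spun down at 3000 rpm for 10 min and washed three times. Mixed with compound at a range of concentrations and incubated at 37°C in 5% CO2. Spun at 3000 rpm for 5 min, supernatant OD read at 570 nm. Hemolysis % calculated against saline (0%) and distilled water (100%) controls.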

HeLa [7] = experiment: Induction of apoptosis in human HeLa cells assessed as necrotic cells level at IC50 after 48 hrs by Annexin V-FITC/propidium iodide staining based flow cytometric analysis (reference value: %); type: functional
HeLa [8] = experiment: Induction of morphological changes in human HeLa cells assessed as rounded cells at IC50 after 24 hrs by phase contrast microscopic analysis; type: functional, cell-based; in short: as §2
HeLa [9] = experiment: Induction of ROS generation in human HeLa cells at IC50 after 3 hrs by DCFH-DA dye-based flow cytometric analysis; type: functional, cell-based
In short: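 Harvested, washed twice in PBS, then 5 µM DCFH-DA (final) in DMEM for 10 min at 37°C. Flow cytometry at ex 485 / em 530 nm on 20000 cells per sample. Output is % of cells with DCF green fluorescence.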

HeLa [10] = experiment: Induction of apoptosis in human HeLa cells assessed as cytoplasmic shrinkage at IC50 by DAPI staining-based fluorescence microscopic analysis; type: functional, cell-based; in short: as §1
HeLa [11] = experiment: Induction of morphological changes in human HeLa cells assessed as cell shrinkage at IC50 after 24 hrs by phase contrast microscopic analysis; type: functional, cell-based; in short: as §2
HeLa [12] = experiment: Induction of morphological changes in human HeLa cells assessed as disintegrated membrane at IC50 after 24 hrs by phase contrast microscopic analysis; type: functional, cell-based; in short: as §2
HeLa [13] = experiment: Induction of apoptosis in human HeLa cells assessed as apoptotic body formation at IC50 by DAPI staining-based fluorescence microscopic analysis; type: functional, cell-based; in short: as §1
HeLa [14] = experiment: Induction of apoptosis in human HeLa cells assessed as early apoptotic cells level at IC50 after 48 hrs by Annexin V-FITC/propidium iodide staining based flow cytometric analysis (reference value: 0%); type: functional
HeLa [15] = experiment: Induction of apoptosis in human HeLa cells assessed as increase in caspase3 levels at IC50 after 24 hrs by Western blot analysis; type: functional, cell-based
In short: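 Extracts of treated cells quantified by Bradford assay. 50 μg protein run on 12% SDS-PAGE and transferred to nitrocellulose. Blocked in 5% skim milk in PBS for 1 h at room temperature, primary antibody overnight, goat anti-mouse 1:2000. Three independent experiments in triplicate.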

HeLa [16] = experiment: Induction of apoptosis in human HeLa cells assessed as late apoptotic cells level at IC50 after 48 hrs by Annexin V-FITC/propidium iodide staining based flow cytometric analysis (reference value: %); type: functional
HeLa [17] = experiment: Induction of morphological changes in human HeLa cells assessed as swollen cells at IC50 after 24 hrs by phase contrast microscopic analysis; type: functional, cell-based; in short: as §2
HeLa [18] = experiment: Induction of apoptosis in human HeLa cells at IC50 after 48 hrs by Annexin V-FITC/propidium iodide staining based flow cytometric analysis (reference value: 100%); type: functional

Row | SMILES | Activity (HeLa [1]) | IC50 (HeLa [1]) | Activity (HeLa [2]) | Activity (HeLa [3]) | Activity (HeLa [4]) | Activity (HeLa [5]) | hemolysis [6] | Activity (HeLa [7]) | Activity (HeLa [8]) | Activity (HeLa [9]) | Activity (HeLa [10]) | Activity (HeLa [11]) | Activity (HeLa [12]) | Activity (HeLa [13]) | Activity (HeLa [14]) | Activity (HeLa [15]) | Activity (HeLa [16]) | Activity (HeLa [17]) | Activity (HeLa [18])
1 | O=C1c2cccc([N+](=O)[O-])c2NC[C@@]12[C@H](c1ccc(F)cc1)[C@@H](c1ccccc1)N[C@]21C(=O)Nc2ccc(F)cc21 | Dose-dependent effect | 20 µM | – | – | – | – | – | – | – | – | – | – | – | – | – | – | – | – | –
2 | O=C1c2cccc([N+](=O)[O-])c2NC[C@@]12[C@H](c1ccc(Cl)cc1)[C@@H](c1ccccc1)N[C@]21C(=O)Nc2ccc(F)cc21 | Dose-dependent effect | 25 µM | – | – | – | – | – | – | – | – | – | – | – | – | – | – | – | – | –
3 | COc1ccc([C@@H]2[C@@H](c3ccccc3)N[C@]3(C(=O)Nc4ccc(Cl)cc43)[C@]23CNc2c(cccc2[N+](=O)[O-])C3=O)cc1 | Dose-dependent effect | 16 µM | Active | Active | 2.44% | Active | < 7% | 0% | Active | Active | Active | Active | Active | Active | 85.33% | Active | 1.42% | Active | 95.68%
4 | O=C1c2cccc([N+](=O)[O-])c2NC[C@@]12[C@H](c1ccc(F)cc1)[C@@H](c1ccccc1)N[C@]21C(=O)Nc2ccc(Br)cc21 | Dose-dependent effect | 26 µM | – | – | – | – | – | – | – | – | – | – | – | – | – | – | – | – | –
5 | COc1cccc2c1C(=O)c1c(O)c3c(c(O)c1C2=O)C[C@@](O)(C(=O)CO)C[C@@H]3O[C@H]1C[C@H](N)[C@H](O)[C@H](C)O1 [DOXORUBICIN] | Dose-dependent effect | 14 µM | – | – | – | – | – | – | – | – | – | – | – | – | – | – | – | – | –
6 | COc1ccc([C@@H]2[C@@H](c3ccccc3)N[C@]3(C(=O)Nc4ccc(F)cc43)[C@]23CNc2c(cccc2[N+](=O)[O-])C3=O)cc1 | Dose-dependent effect | 24 µM | – | – | – | – | – | – | – | – | – | – | – | – | – | – | – | – | –
7 | O=C1c2cccc([N+](=O)[O-])c2NC[C@@]12[C@H](c1ccc(Br)cc1)[C@@H](c1ccccc1)N[C@]21C(=O)Nc2ccc(Cl)cc21 | Dose-dependent effect | 21 µM | Active | Active | – | Active | < 7% | – | Active | Active | Active | Active | Active | Active | – | – | – | Active | –
8 | O=C1c2cccc([N+](=O)[O-])c2NC[C@@]12[C@H](c1ccc(Br)cc1)[C@@H](c1ccccc1)N[C@]21C(=O)Nc2ccc(F)cc21 | Dose-dependent effect | 26 µM | – | – | – | – | – | – | – | – | – | – | – | – | – | – | – | – | –
9 | COc1ccc([C@@H]2[C@@H](c3ccccc3)N[C@]3(C(=O)Nc4ccc(Br)cc43)[C@]23CNc2c(cccc2[N+](=O)[O-])C3=O)cc1 | Dose-dependent effect | 19 µM | Active | Active | – | Active | < 7% | – | Active | Active | Active | Active | Active | Active | – | – | – | Active | –
10 | O=C1c2cccc([N+](=O)[O-])c2NC[C@@]12[C@H](c1ccc(Cl)cc1)[C@@H](c1ccccc1)N[C@]21C(=O)Nc2ccc(Br)cc21 | Dose-dependent effect | 23 µM | Active | Active | – | Active | < 7% | – | Active | Active | Active | Active | Active | Active | – | – | – | Active | –
11 | O=C1c2cccc([N+](=O)[O-])c2NC[C@@]12[C@H](c1ccc(F)cc1)[C@@H](c1ccccc1)N[C@]21C(=O)Nc2ccc(Cl)cc21 | Dose-dependent effect | 27 µM | – | – | – | – | – | – | – | – | – | – | – | – | – | – | – | – | –
12 | O=C1c2cccc([N+](=O)[O-])c2NC[C@@]12[C@H](c1ccc(Br)cc1)[C@@H](c1ccccc1)N[C@]21C(=O)Nc2ccc(Br)cc21 | Dose-dependent effect | 25 µM | – | – | – | – | – | – | – | – | – | – | – | – | – | – | – | – | –
13 | O=C1c2cccc([N+](=O)[O-])c2NC[C@@]12[C@H](c1ccc(Cl)cc1)[C@@H](c1ccccc1)N[C@]21C(=O)Nc2ccc(Cl)cc21 | Dose-dependent effect | 18 µM | Active | Active | – | Active | < 7% | – | Active | Active | Active | Active | Active | Active | – | – | – | Active | –
